ChEMBL document CHEMBL4699573, “Design, Synthesis, and Pharmacological Evaluation of Analogues Derived from the PLEV Tetrapeptide as Protein-Protein Interaction Modulators of Voltage-Gated Sodium Channel 1.6” (J Med Chem, 2020)
pIC50, pKd: −log10 of the molar value. The source made the active and inactive calls. The calls are words filed in the database; no cut-off is given here. Residues, ends and D or L forms follow the SMILES beside them. *: point of attachment. Adamantane1carbonyl = O=C(C12CC3CC(CC(C3)C1)C2)*; Pyrrolidide = C1CCN(*)C1; Cbz = O=C(OCc1ccccc1)*; OcHex = C1CCC(O*)CC1; OtBu = CC(C)(C)O*; OAll = C=CCO*

Legend:
HEK293 [1] = assay: Modulation of recombinant human FGF141b (1 to 252 residues)-recombinant human Nav1.6 C-terminal tail (1763 to 1976 residues) protein-protein interaction expressed in HEK293 cells assessed as relative luminescence value at 50 uM measured at 2 mins interval for 20 mins by split-luciferase complementation assay relative to control; assay type: cell-based; conditions: filed as modulator, time min 2-20
Procedure, shortened: (§1)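 Double-stable HEK293 line expressing CLuc-FGF14 and CD4-Nav1.6-C-tail-NLuc, kept on G418 and puromycin. Cells seeded for 24 h, then given compound for 1 h in serum-free, phenol red-free DMEM/F12 with a final 0.5% DMSO: 50 μM for screening, 0.25–100 μM over eight concentrations for dose-response; n = 4. D-luciferin added and read every 2 min for 20 min at 37 °C. Peak luminescence expressed as percent of per-plate DMSO mean (n = 32). IC50 from four-parameter nonlinear fit. At least 3 experiments.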

[2] = molecular target: T1, Fibroblast growth factor 14 (Homo sapiens) (UniProt Q92915); assay: Binding affinity to human recombinant FGF14 expressed in Escherichia coli BL21 assessed as dissociation rate constant by SPR analysis; conditions: filed as modulator
T1 sequence (whole entry): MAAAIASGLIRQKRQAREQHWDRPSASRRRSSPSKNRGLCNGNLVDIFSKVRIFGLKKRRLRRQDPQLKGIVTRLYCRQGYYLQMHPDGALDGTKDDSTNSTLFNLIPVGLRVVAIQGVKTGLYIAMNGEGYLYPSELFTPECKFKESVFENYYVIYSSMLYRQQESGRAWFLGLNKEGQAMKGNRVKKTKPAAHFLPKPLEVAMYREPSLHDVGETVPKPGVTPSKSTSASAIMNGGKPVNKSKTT
Procedure, shortened: (§2)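 Biacore T100 runs with FGF14 (17,896 RU) or Nav1.6 C-tail (6,800 RU) amine-coupled on CM5 at pH 5.5. Compounds at 0.195–200 μM in PBS, 0.005% Tween-20, 2% DMSO; 50 μL/min at 25 °C. 120 s association, 150 s dissociation, DMSO calibration, blank subtraction. Rates from a Langmuir 1:1 fit; KD averages the kinetic and steady-state values. At least duplicate experiments.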

HEK293 [3] = assay: Inhibition of full-length Photinus pyralis luciferase transfected in HEK293 cells at 25 uM incubated for 1 hrs by split-luciferase complementation assay; assay type: cell-based
Procedure, shortened: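 HEK293 cells transfected with full-length Photinus pyralis luciferase, then treated 1 h with 25 μM compound (n = 4) or 0.5% DMSO (n = 32). Luminescence read after D-luciferin addition, as in the LCA, normalized to per-plate DMSO controls. One-way ANOVA with Dunnett's test.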

HEK293 [4] = assay: Modulation of recombinant human FGF141b (1 to 252 residues)-recombinant human Nav1.6 C-terminal tail (1763 to 1976 residues) protein-protein interaction expressed in HEK293 cells measured at 2 mins interval for 20 mins by split-luciferase complementation assay relative to control; assay type: cell-based; conditions: filed as modulator, time min 2-20; procedure, shortened: as §1
[5] = molecular target: T2, Sodium channel protein type 8 subunit alpha (Homo sapiens, UniProt Q9UQD0); assay: Binding affinity to human recombinant Nav1.6 C-terminal domain expressed in Escherichia coli BL21 assessed as assessed as induction of protein denaturation by measuring change in melting temperature at 10 uM by fluorescent dye based thermal shift assay; conditions: filed as modulator, dose 50.0 µM
Target sequence in this assay (Q9UQD0 whole entry, looked up, the tested form may be a part): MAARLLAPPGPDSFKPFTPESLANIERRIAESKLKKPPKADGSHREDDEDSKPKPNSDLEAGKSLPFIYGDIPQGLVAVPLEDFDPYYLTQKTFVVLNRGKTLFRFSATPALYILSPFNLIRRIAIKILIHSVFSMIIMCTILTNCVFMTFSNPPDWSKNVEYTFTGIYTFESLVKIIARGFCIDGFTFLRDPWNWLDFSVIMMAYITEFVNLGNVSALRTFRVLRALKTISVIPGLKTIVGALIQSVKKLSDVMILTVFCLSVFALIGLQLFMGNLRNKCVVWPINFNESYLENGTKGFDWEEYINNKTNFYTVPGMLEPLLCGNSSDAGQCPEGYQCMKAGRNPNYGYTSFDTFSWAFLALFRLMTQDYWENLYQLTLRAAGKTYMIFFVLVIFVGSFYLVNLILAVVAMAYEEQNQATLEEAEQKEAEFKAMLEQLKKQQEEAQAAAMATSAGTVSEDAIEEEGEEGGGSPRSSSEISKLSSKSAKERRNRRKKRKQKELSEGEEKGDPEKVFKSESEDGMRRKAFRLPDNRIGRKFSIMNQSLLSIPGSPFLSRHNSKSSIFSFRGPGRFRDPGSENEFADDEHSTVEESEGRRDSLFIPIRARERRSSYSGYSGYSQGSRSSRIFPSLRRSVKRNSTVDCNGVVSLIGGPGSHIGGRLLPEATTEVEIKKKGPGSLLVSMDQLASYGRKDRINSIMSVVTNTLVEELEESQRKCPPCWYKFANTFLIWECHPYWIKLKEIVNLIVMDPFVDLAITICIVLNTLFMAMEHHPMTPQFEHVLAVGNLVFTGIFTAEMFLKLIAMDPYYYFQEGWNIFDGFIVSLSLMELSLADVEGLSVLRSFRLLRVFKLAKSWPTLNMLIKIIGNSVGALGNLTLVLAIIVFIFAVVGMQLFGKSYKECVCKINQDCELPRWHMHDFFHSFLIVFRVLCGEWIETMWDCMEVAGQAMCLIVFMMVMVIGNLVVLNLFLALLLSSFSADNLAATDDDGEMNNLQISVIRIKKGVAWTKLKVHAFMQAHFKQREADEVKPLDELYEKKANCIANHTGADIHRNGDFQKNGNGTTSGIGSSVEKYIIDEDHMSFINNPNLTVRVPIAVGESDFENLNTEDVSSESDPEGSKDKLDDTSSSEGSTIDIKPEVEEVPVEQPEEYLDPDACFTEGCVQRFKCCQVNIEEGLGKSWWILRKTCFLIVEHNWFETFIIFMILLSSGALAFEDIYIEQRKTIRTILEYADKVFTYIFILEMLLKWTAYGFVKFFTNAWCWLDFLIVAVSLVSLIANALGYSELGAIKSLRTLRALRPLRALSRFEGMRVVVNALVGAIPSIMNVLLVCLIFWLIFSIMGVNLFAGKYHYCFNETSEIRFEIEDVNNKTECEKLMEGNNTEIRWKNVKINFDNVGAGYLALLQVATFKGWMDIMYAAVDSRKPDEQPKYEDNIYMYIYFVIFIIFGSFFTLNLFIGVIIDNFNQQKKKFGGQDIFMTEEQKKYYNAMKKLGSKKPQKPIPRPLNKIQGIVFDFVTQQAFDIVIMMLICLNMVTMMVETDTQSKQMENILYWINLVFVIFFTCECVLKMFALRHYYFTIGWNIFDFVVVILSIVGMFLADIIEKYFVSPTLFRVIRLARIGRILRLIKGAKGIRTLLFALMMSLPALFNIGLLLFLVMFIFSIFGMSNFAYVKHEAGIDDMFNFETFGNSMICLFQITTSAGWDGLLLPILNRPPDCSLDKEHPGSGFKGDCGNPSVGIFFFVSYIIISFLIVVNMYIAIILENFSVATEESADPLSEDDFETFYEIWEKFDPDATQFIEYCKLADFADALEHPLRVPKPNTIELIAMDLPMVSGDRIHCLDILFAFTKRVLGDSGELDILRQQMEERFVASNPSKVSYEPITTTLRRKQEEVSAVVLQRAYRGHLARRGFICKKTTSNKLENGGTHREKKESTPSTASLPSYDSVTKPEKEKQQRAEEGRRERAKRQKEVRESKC

[6] = molecular target: T3, Fibroblast growth factor 14 (Homo sapiens, UniProt Q92915); assay: Binding affinity to human recombinant FGF14 expressed in Escherichia coli BL21 assessed as dissociation constant by SPR analysis; procedure, shortened: as §2
T3 sequence (Q92915 whole entry): T1 sequence (whole entry)

[7] = molecular target: T1, Fibroblast growth factor 14 (Homo sapiens); assay: Binding affinity to human recombinant FGF14 expressed in Escherichia coli BL21 assessed as association rate constant by SPR analysis; conditions: filed as modulator; procedure, shortened: as §2
[8] = molecular target: T1, Fibroblast growth factor 14 (Homo sapiens); assay: Binding affinity to human recombinant FGF14 expressed in Escherichia coli BL21 assessed as assessed as induction of protein denaturation by measuring change in melting temperature at 50 uM by fluorescent dye based thermal shift assay; conditions: filed as modulator
[9] = Modulation of recombinant human FGF141b (1 to 252 residues)-recombinant human Nav1.6 C-terminal tail (1763 to 1976 residues) protein-protein interaction expressed in HEK293 cells measured at 2 mins interval for 20 mins by split-luciferase complementation assay; assay type: cell-based; procedure, shortened: as §1
HEK293 [10] = assay: Cytotoxicity against HEK293 cells assessed as reduction in cell viability measured after 18 hrs by celltiter-blue assay; conditions: human, hek293, 18 h
[11] = molecular target: T2, Sodium channel protein type 8 subunit alpha; assay: Binding affinity to human recombinant Nav1.6 C-terminal domain expressed in Escherichia coli BL21 assessed as association rate constant by SPR analysis; conditions: filed as modulator; procedure, shortened: as §2
Target sequence in this assay (Q9UQD0 whole entry, looked up, the tested form may be a part): as above

[12] = molecular target: T2, Sodium channel protein type 8 subunit alpha; assay: Binding affinity to human recombinant Nav1.6 C-terminal domain expressed in Escherichia coli BL21 assessed as dissociation constant by SPR analysis; procedure, shortened: as §2
Target sequence in this assay (Q9UQD0 whole entry, the tested form may be a part): as the sequence (Q9UQD0 whole entry, looked up, the tested form may be a part) above

[13] = molecular target: T2, Sodium channel protein type 8 subunit alpha; assay: Binding affinity to human recombinant Nav1.6 C-terminal domain expressed in Escherichia coli BL21 assessed as dissociation rate constant by SPR analysis; conditions: filed as modulator; procedure, shortened: as §2
Target sequence in this assay (Q9UQD0 whole entry, looked up, the tested form may be a part): as above

SMILES | Activity (HEK293 [1]) | K [2] | inhibition (HEK293 [3]) | Efficacy (HEK293 [4]) | ΔTm [5] | pKd [6] | K [7] | ΔTm [8] | pIC50 [9] | Activity (HEK293 [10]) | K [11] | pKd [12] | K [13]
CC(C)C[C@H](NC(=O)[C@@H]1CCCN1C(=O)OCc1ccccc1)C(=O)N[C@@H](CCC(=O)OC(C)(C)C)C(=O)N[C@H](C(=O)N1CCCC1)C(C)C (Cbz-PLE(OtBu)V-Pyrrolidide) | 14% | 9.91 10^-4/s | inactive | 96.9% | -0.48 °C | 3.72 | 4.61 10^2/M/s | 3.38 °C | 4.48 | Non-Toxic | – | – | –
CCOC(=O)[C@@H](NC(=O)[C@H](CCC(=O)OC(C)(C)C)NC(=O)[C@H](CC(C)C)NC(=O)[C@@H]1CCCN1C(=O)C12CC3CC(CC(C3)C1)C2)C(C)C (Adamantane1carbonyl-PLE(OtBu)V-OEt) | – | 2.05 10^-2/s | – | 82.3% | – | 5.02 | 2.17 10^2/M/s | – | 4.88 | – | 2.64 10^3/M/s | 4.17 | 1.22 10^-2/s
C=CCOC(=O)[C@@H](NC(=O)[C@H](CCC(=O)OC(C)(C)C)NC(=O)[C@H](CC(C)C)NC(=O)[C@@H]1CCCN1C(=O)C12CC3CC(CC(C3)C1)C2)C(C)C (Adamantane1carbonyl-PLE(OtBu)V-OAll) | 5% | 9.32 10^-3/s | inactive | 95.5% | 0.04 °C | 5.88 | 1.79 10^4/M/s | -4.55 °C | 4.94 | Non-Toxic | 6.16 10^6/M/s | < 3.70 | 2.73 10^-3/s
CC(C)C[C@H](NC(=O)[C@@H]1CCCN1C(=O)C12CC3CC(CC(C3)C1)C2)C(=O)N[C@@H](CCC(=O)OC(C)(C)C)C(=O)N[C@H](C(=O)OC(C)(C)C)C(C)C (Adamantane1carbonyl-PLE(OtBu)V-OtBu) | 33.6% | 5.8 10^-3/s | inactive | 92.1% | -0.13 °C | 5.16 | 1.62 10^3/M/s | -0.89 °C | 4.47 | Non-Toxic | 8.29 10^5/M/s | < 3.70 | 7.94 10^-3/s
CC(C)C[C@H](NC(=O)[C@@H]1CCCN1C(=O)C12CC3CC(CC(C3)C1)C2)C(=O)N[C@@H](CCC(=O)OC(C)(C)C)C(=O)N[C@H](C(=O)OC1CCCCC1)C(C)C (Adamantane1carbonyl-PLE(OtBu)V-OcHex) | 43.4% | 1.39 10^-2/s | inactive | 69.9% | 0.43 °C | 5.15 | 7.35 10^3/M/s | -2.21 °C | 4.45 | Non-Toxic | 7.16 10^5/M/s | < 3.70 | 1.7 10^-4/s
